The source made the active and inactive calls. The rule behind the calls is not given here.
Key:
[1] = target: T1, Indoleamine 2,3-dioxygenase 1 (Homo sapiens, UniProt P14902); experiment: Inhibition of human IDO1 incubated for 60 mins in presence of L-tryptophan by HPLC analysis
Outline: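 Recombinant human IDO1 (10 μg/mL) was assayed in 50 mM potassium phosphate pH 6.5 with 10 mM ascorbate, 10 μM methylene blue and 100 μg/mL catalase. Reaction was started with 200 μM L-Trp and run at 37 °C for 60 min. It was stopped with TCA, then held at 50 °C for 15 min to hydrolyse N-formylkynurenine. Kynurenine was measured by reversed-phase HPLC at 360 nm; triplicate determinations averaged.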
Target sequence in this assay (P14902 whole entry): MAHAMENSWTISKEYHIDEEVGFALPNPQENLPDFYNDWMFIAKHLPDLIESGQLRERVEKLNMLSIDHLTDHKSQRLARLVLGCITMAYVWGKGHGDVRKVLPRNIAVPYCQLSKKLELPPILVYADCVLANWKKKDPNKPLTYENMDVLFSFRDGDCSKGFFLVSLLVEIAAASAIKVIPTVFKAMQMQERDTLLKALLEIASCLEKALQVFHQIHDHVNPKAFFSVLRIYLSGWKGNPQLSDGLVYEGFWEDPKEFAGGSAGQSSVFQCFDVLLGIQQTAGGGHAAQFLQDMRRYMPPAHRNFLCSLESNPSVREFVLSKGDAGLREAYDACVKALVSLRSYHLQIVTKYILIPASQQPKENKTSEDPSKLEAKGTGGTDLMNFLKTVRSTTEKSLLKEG

HCT-116 [2] = experiment: Reversible induction of cell cycle arrest in human HCT-116 cells assessed as increase of accumulation at G2/M phase at 2.5 uM incubated for 24 hrs and harvested after further 24 hrs recovery in drug-free medium by […] staining based flow cytometry; type: functional
Outline: (§1)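 Cells were exposed 24 h to 20, 10 or 2.5 μM or to 0.1% DMSO, then washed into drug-free medium for a further 24 h before harvest. DNA content was measured by propidium iodide flow cytometry on at least 10000 cells per sample. G2/M and other phase fractions are given as fold change versus DMSO, as mean ± SD of three independent experiments.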

HT-29 [3] = experiment: Reversible induction of cell cycle arrest in human HT-29 cells assessed as increase of accumulation at G2/M phase at 10 uM incubated for 24 hrs and harvested after further 24 hrs recovery in drug-free medium by […] staining based flow cytometry; type: functional; outline: as §1
HT-29 [4] = experiment: Induction of cell cycle arrest in human HT-29 cells assessed as increase of accumulation at G2/M phase at 2.5 uM incubated for 24 hrs by […] staining based flow cytometry; type: functional
Outline: (§2)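 Cells in DMEM/10% FBS were treated 24 h at 20, 10 or 2.5 μM alongside a 0.1% DMSO vehicle, then stained with propidium iodide for DNA content by flow cytometry, acquiring at least 10000 cells per sample. G0/G1, S and G2/M fractions are expressed as fold change versus DMSO. Values are mean ± SD of three independent experiments.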

HCT-116 [5] = experiment: Induction of cell cycle arrest in human HCT116 cells assessed as increase of accumulation at G2/M phase at 10 uM incubated for 24 hrs by […] staining based flow cytometry; type: functional; outline: as §2
HT-29 [6] = experiment: Growth inhibition of human HT-29 cells assessed as cell viability at 2.5 uM incubated for 24 hrs by MTT assay; type: functional; settings: read-out: Activity
Outline: (§3)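 Cells grown in DMEM (4.5 g/L glucose) with 10% FBS, penicillin/streptomycin and 2 mM glutamine, seeded and allowed 24 h to attach, then exposed 24 h to compound. The range was 5–80 μM or 2.5–80 μM. MTT (500 μM in PBS) was added for 3 h at 37 °C in the dark. Formazan was dissolved in propan-2-ol/0.04 N HCl and read at 550 nm. Viability is given as % of 0.1% DMSO control; three independent experiments in triplicate.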

HCT-116 [7] = experiment: Growth inhibition of human HCT116 cells assessed as cell viability at 10 uM incubated for 24 hrs by MTT assay; type: functional; settings: read-out: Activity; outline: as §3
HT-29 [8] = experiment: Growth inhibition of human HT-29 cells incubated for 24 hrs by MTT assay; type: functional, cell-based; outline: as §3
HCT-116 [9] = experiment: Growth inhibition of human HCT116 cells incubated for 24 hrs by MTT assay; type: functional, cell-based; outline: as §3
HT-29 [10] = experiment: Induction of cell death in human HT-29 cells assessed as reduction in Bcl-xL expression at 10 uM incubated for 24 hrs by Western blot analysis; type: functional, cell-based; settings: dose 2.5 µM, in the assay text read “at 2.5 uM” for “at 10 uM”
Outline: (§4)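 Cells were treated 24 h with compound or DMSO, then lysed in RIPA-type buffer (50 mM Tris pH 7.4, 150 mM NaCl, 0.1% SDS, 1% deoxycholate, 1% Triton X-100, 5 mM EDTA, protease inhibitors). Protein was quantified by Bradford, run on 12% SDS-PAGE and transferred to PVDF. Blots were probed overnight at 4 °C for Mcl1, Bcl-xL (1:1000), β-catenin (1:500) and β-actin loading control (1:5000), with HRP secondary and ECL detection.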

HT-29 [11] = experiment: Induction of cell death in human HT-29 cells assessed as reduction in Mcl1 expression at 10 uM incubated for 24 hrs by Western blot analysis; type: functional, cell-based; settings: dose 2.5 µM, in the assay text read “at 2.5 uM” for “at 10 uM”; outline: as §4
HT-29 [12] = experiment: Induction of cell death in human HT-29 cells assessed as reduction in beta-catenin expression at 10 uM incubated for 24 hrs by Western blot analysis; type: functional, cell-based; settings: dose 2.5 µM, in the assay text read “at 2.5 uM” for “at 10 uM”; outline: as §4
HT-29 [13] = experiment: Induction of cell death in human HT-29 cells assessed as reduction in Bcl-xL expression at 2.5 uM incubated for 24 hrs by Western blot analysis; type: functional, cell-based; outline: as §4
HT-29 [14] = experiment: Induction of cell death in human HT-29 cells assessed as reduction in Mcl1 expression at 2.5 uM incubated for 24 hrs by Western blot analysis; type: functional, cell-based; outline: as §4
HT-29 [15] = experiment: Induction of cell death in human HT-29 cells assessed as reduction in beta-catenin expression at 2.5 uM incubated for 24 hrs by Western blot analysis; type: functional, cell-based; outline: as §4
HCT-116 [16] = experiment: Reversible induction of cell cycle arrest in human HCT-116 cells assessed as increase of accumulation at G2/M phase at 10 uM incubated for 24 hrs and harvested after further 24 hrs recovery in drug-free medium by […] staining based flow cytometry; type: functional; outline: as §1
HT-29 [17] = experiment: Reversible induction of cell cycle arrest in human HT-29 cells assessed as increase of accumulation at G2/M phase at 20 uM incubated for 24 hrs and harvested after further 24 hrs recovery in drug-free medium by […] staining based flow cytometry; type: functional; outline: as §1
HT-29 [18] = experiment: Induction of cell cycle arrest in human HT-29 cells assessed as increase of accumulation at G2/M phase at 20 uM incubated for 24 hrs by […] staining based flow cytometry; type: functional; settings: dose 10.0 µM, in the assay text read “at 10 uM” for “at 20 uM”; outline: as §2
HT-29 [19] = experiment: Growth inhibition of human HT-29 cells assessed as cell viability at 10 uM incubated for 24 hrs by MTT assay; type: functional; settings: read-out: Activity; outline: as §3
HCT-116 [20] = experiment: Growth inhibition of human HCT116 cells assessed as cell viability at 20 uM incubated for 24 hrs by MTT assay; type: functional; settings: read-out: Activity; outline: as §3
HCT-116 [21] = experiment: Induction of cell cycle arrest in human HCT116 cells assessed as increase of accumulation at G2/M phase at 20 uM incubated for 24 hrs by […] staining based flow cytometry; type: functional; outline: as §2
HCT-116 [22] = experiment: Induction of cell death in human HCT-116 cells assessed as reduction in Bcl-xL expression at 10 uM incubated for 24 hrs by Western blot analysis; type: functional, cell-based; settings: dose 20.0 µM, in the assay text read “at 20 uM” for “at 10 uM”; outline: as §4
HCT-116 [23] = experiment: Induction of cell death in human HCT-116 cells assessed as reduction in Mcl1 expression at 10 uM incubated for 24 hrs by Western blot analysis; type: functional, cell-based; settings: dose 20.0 µM, in the assay text read “at 20 uM” for “at 10 uM”; outline: as §4
HCT-116 [24] = experiment: Induction of cell death in human HCT-116 cells assessed as reduction in beta-catenin expression at 10 uM incubated for 24 hrs by Western blot analysis; type: functional, cell-based; settings: dose 20.0 µM, in the assay text read “at 20 uM” for “at 10 uM”; outline: as §4
[25] = target: T1, Indoleamine 2,3-dioxygenase 1; experiment: Inhibition of human IDO1 at 100 uM incubated for 60 mins in presence of L-tryptophan by HPLC analysis relative to control
Target sequence in this assay (P14902 whole entry, looked up): as the sequence (P14902 whole entry) above

HT-29 [26] = experiment: Induction of cell death in human HT-29 cells assessed as reduction in Mcl1 expression at 10 uM incubated for 24 hrs by Western blot analysis
HT-29 [27] = experiment: Induction of cell death in human HT-29 cells assessed as reduction in Bcl-xL expression at 10 uM incubated for 24 hrs by Western blot analysis
HT-29 [28] = experiment: Induction of cell death in human HT-29 cells assessed as reduction in beta-catenin expression at 10 uM incubated for 24 hrs by Western blot analysis

COC(=O)c1[nH]c2ccc(Cl)cc2c1Sc1ccccc1OC
IC50 [1]: > 200 µM

COc1cc(OC)cc(Sc2c(C)[nH]c3ccc(Cl)cc23)c1
IC50 [1]: 45 µM

Cc1ccc(Sc2c[nH]c3ccc(Cl)cc23)cc1
IC50 [1]: > 200 µM

Clc1ccc2[nH]cc(Sc3ccccc3)c2c1
IC50 [1]: > 200 µM

COc1ccccc1Sc1c[nH]c2ccc(I)cc12
IC50 [1]: 45 µM

Cc1ccccc1Sc1c[nH]c2ccc(Cl)cc12
IC50 [1]: 21 µM

COc1ccccc1S(=O)(=O)c1c[nH]c2ccc(Cl)cc12
IC50 [1]: > 200 µM

COc1cc(OC)cc(Sc2c[nH]c3c(Cl)c(Cl)ccc23)c1
IC50 [1]: 90 µM

COc1ccccc1Sc1c[nH]c2ccc(Br)cc12
IC50 [1]: 24 µM

COc1ccc(Sc2c[nH]c3ccc(Cl)cc23)c(OC)c1
IC50 [1]: > 50 µM

COc1ccccc1Sc1c[nH]c2ccc(F)cc12
IC50 [1]: 32 µM

COc1ccc(Sc2c[nH]c3ccc(Cl)cc23)cc1
IC50 [1]: 16 µM

COc1cccc(Sc2c[nH]c3ccc(Cl)cc23)c1
IC50 [1]: 21 µM

Cc1cccc(Sc2c[nH]c3ccc(Cl)cc23)c1
IC50 [1]: 100 µM

COc1cc(OC)cc(Sc2c[nH]c3ccc(Cl)cc23)c1
Activity (HCT-116 [2]): Active | Activity (HT-29 [3]): Active | Activity (HT-29 [4]): Active | Activity (HCT-116 [5]): Active | viability at 2.5 µM (HT-29 [6]): 40% | viability at 10 µM (HCT-116 [7]): 40% | IC50 [1]: 7 µM | growth inhibition (GI) (HT-29 [8]): Dose-dependent effect | growth inhibition (GI) (HCT-116 [9]): Dose-dependent effect | Activity (HT-29 [10]): Active | Activity (HT-29 [11]): Active | Activity (HT-29 [12]): Active | Activity (HT-29 [13]): Active | Activity (HT-29 [14]): Active | Activity (HT-29 [15]): Active

COc1ccccc1Cc1c[nH]c2ccc(Cl)cc12
IC50 [1]: 63 µM

COc1cc(OC)cc(Sc2c[nH]c3cc(Cl)ccc23)c1
IC50 [1]: 15 µM

COc1ccccc1Sc1c[nH]c2ccc(Cl)cc12
Activity (HCT-116 [16]): Active | Activity (HT-29 [17]): Active | Activity (HT-29 [18]): Active | viability at 10 µM (HT-29 [19]): 40% | viability at 20 µM (HCT-116 [20]): 40% | Activity (HCT-116 [21]): Active | IC50 [1]: 17.5 µM | growth inhibition (GI) (HT-29 [8]): Dose-dependent effect | growth inhibition (GI) (HCT-116 [9]): Dose-dependent effect | Activity (HCT-116 [22]): Active | Activity (HCT-116 [23]): Active | Activity (HCT-116 [24]): Active | inhibition [25]: 80% | Activity (HT-29 [26]): Active | Activity (HT-29 [27]): Active | Activity (HT-29 [28]): Active

COc1ccccc1C(=O)c1c[nH]c2ccc(Cl)cc12
IC50 [1]: > 200 µM

COc1cc(OC)cc(Sc2c[nH]c3ccccc23)c1
IC50 [1]: 25 µM

COc1cc(OC)cc(Sc2c[nH]c3c(Cl)cccc23)c1
IC50 [1]: > 200 µM

COc1cc(Sc2c[nH]c3ccc(Cl)cc23)cc(OC)c1OC
IC50 [1]: 40 µM

Cc1cc(C)cc(Sc2c[nH]c3ccc(Cl)cc23)c1
IC50 [1]: 20 µM

COc1cc(OC)cc(Sc2c[nH]c3cccc(Cl)c23)c1
IC50 [1]: 52 µM

COc1cc(OC)cc(Sc2c[nH]c3ncccc23)c1
IC50 [1]: > 200 µM

CCOc1ccc2[nH]cc(Sc3ccccc3OC)c2c1
IC50 [1]: > 200 µM
